Screens deposited in PubChem BioAssay by several laboratories.
Plk1 PBD FP – Plk1 polo box domain binding inhibitors, primary screen, biochemical, fluorescence polarization. Serine/threonine-protein kinase PLK1 (Homo sapiens), P53350. Plk1 PBD phosphopeptide binding. inhibition, %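 (tested at about 20 µM)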. actives 0.13% (n = 97,000); in the data active = inhibition above about 34%, passing the limit was not always enough
LYP inh 2 – PTPN22 phosphatase inhibitors, primary screen, biochemical, DiFMUP fluorescence, 2 µM; recombinant LYP catalytic domain; Tyrosine-protein phosphatase non-receptor type 22 (Homo sapiens), Q9Y2R2; AID 640, 2007; actives 0.21% (n = 96,000); inhibition, % at 2 µM;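 active = inhibition at 2 µM at or above a set limit, the screen mean plus 3 SD, cut at about 24% in these data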
PLK1 inh – human PLK1 kinase inhibitors, primary screen, biochemical, TR-FRET | inhibition, % at 10 µM | AID 619, 2007 | Serine/threonine-protein kinase PLK1 (Homo sapiens), P53350 | recombinant PLK1 kinase, TR-FRET peptide phosphorylation | actives 0.53% (n = 97,000);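 active = inhibition of 50% or more in the single-concentration screen; inactive = inhibition below 50%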
HIV Rev-RRE inh – HIV-1 Rev-RRE binding inhibitors, primary screen, biochemical, FRET, protein-RNA interaction. actives 0.79% (n = 97,000). Rev peptide-RRE RNA binding. P05866. inhibition, % at 8 µM;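 active = inhibition above the screen-wide mean plus 3 SD, cut at about 35% in these data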
Target sequence (P05866 whole entry, looked up): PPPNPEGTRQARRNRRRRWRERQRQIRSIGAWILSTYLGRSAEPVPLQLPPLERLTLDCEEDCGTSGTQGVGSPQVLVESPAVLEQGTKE
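Assay system: Rev peptide and RRE RNA, both fluorescently labelled; times: 5 min preincubation and 15 min binding, 25 °C; detection: FRET, ex 480 nm, em 540 and 671 nm; read-out basis: % inhibition from 671/540 nm acceptor-to-donor ratio, scaled between controls; benchmarks: DMSO low control, neomycin B high control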
PLAP act – PLAP enzyme activators, biochemical, luminescence, HTS; purified PLAP enzyme, luminescent substrate read-out; active compounds read high; actives 1.2% (n = 96,000); activation fold at 20 µM; in the data active = activation fold above about 2
Target sequence (P05187 whole entry, looked up): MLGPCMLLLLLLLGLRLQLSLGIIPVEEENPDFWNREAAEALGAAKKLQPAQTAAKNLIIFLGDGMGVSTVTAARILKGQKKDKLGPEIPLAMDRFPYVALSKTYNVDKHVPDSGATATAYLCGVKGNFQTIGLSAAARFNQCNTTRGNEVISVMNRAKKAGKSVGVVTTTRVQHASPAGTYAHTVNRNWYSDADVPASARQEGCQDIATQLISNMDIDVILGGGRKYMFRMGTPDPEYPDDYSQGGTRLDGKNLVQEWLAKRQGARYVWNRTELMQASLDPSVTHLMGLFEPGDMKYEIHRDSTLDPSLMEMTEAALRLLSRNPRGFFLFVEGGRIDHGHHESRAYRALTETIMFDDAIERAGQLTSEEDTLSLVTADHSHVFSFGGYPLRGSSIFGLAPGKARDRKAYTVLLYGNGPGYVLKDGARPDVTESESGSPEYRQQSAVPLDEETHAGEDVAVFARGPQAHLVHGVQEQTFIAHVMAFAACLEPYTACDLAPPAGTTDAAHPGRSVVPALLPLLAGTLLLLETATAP
PTPN22 act – LYP phosphatase activators, primary screen, biochemical, DiFMUP fluorescence, 2 µM; Tyrosine-protein phosphatase non-receptor type 22 (Homo sapiens), Q9Y2R2; recombinant LYP; 0 = plate median, 100 = signal doubled; activation, % at 2 µM; actives 0.11% (n = 96,000);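 active = activation at 2 µM above a set limit, the mean plus 5 SD, cut at about 37% in these data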
PTPN22 act conf – retest of PTPN22 activators, confirmation, biochemical, DiFMUP fluorescence, single concentration. shares compounds with PTPN22 act. Recombinant LYP, activation; zero set by plate's median compound well. activation, % at 2 µM. 100 tested, under 10 active. AID 1031, 2008; call rule not given here
A number is an active result; – = inactive; · = no result given. Compounds with a hit are over-represented: about 2.7% of the library has one in this group of screens.

SMILES	Plk1 PBD FP	LYP inh 2	PLK1 inh	HIV Rev-RRE inh	PLAP act	PTPN22 act	PTPN22 act conf
CCOc1ccccc1N1CCN(C(=O)c2c(C)noc2C)CC1	–	–	–	–	–	–	·
COc1ccc(C(=O)N2CCN(c3nnnn3-c3ccccc3)CC2)cc1OC	–	–	–	–	–	–	·
CC(C)Cc1nc(N2CCN(C(=O)c3ccco3)CC2)c(C#N)c2c1CCC2	–	–	–	–	–	–	·
CC(C)Oc1ccc(N2CC(C(=O)OCC(=O)NCc3ccccc3)CC2=O)cc1 (stereo not given)	–	–	–	–	–	–	·
CC(C)CNC(=S)NNC(=O)c1csc2ccccc12	–	–	–	–	–	37	–
COc1ccccc1NC(=O)CN1CCN(C(=O)c2ccco2)CC1	–	–	–	–	·	37	–
CCOc1ccc(S(=O)(=O)N(CC(=O)O)c2ccc(C)cc2)cc1	–	–	–	–	–	38	–
O=C(COc1ccc(Br)cc1CO)Nc1ccccc1F	–	–	–	–	–	38	–
Cc1ccc(-c2nc3sc4c(N)ncnc4c3c3c2CCCC3)cc1	–	–	–	–	–	–	·
COc1ccc(CNC(=O)c2csc(Cc3ccc(OC)cc3)n2)cc1	–	–	–	–	–	–	·
Cc1ccccc1C(=O)NC(=S)NCC1CCCO1 (stereo not given)	–	–	–	–	–	39	–
CCc1cc2c(=O)[nH]cnc2s1	–	–	–	–	–	–	·
O=C(CCCn1c(=O)[nH]c2cc(Cl)ccc2c1=O)NCCCN1CCCC1	–	–	–	–	–	–	·
CCC(=O)c1ccc(N2CCN(C(=O)Cc3ccccc3)CC2)c(F)c1	–	–	–	–	–	41	–
Cc1cccc(Cn2c(N3CCc4ccccc4C3)nc3c2c(=O)[nH]c(=O)n3C)c1	–	–	–	–	–	–	·
COC(=O)c1ccc2c(=O)sc(N3CCC(C(N)=O)CC3)nc2c1	–	–	–	–	–	39	–
CCOC(=O)/C(=C\Nc1ccccc1C(F)(F)F)Sc1ncc(C(F)(F)F)cc1Cl	–	–	–	–	–	–	·
CC1(C)CC(=O)C2=C(C1)N(Cc1ccco1)C(=O)C2(O)C(F)(F)F (stereo not given)	–	–	–	–	–	37	–
COC(=O)c1ccc(C)c(NS(=O)(=O)c2ccc3c(c2)OCCO3)c1	–	–	–	–	–	42	–
Cc1ccc(SCCNC(=O)CN(c2ccc3c(c2)OCO3)S(C)(=O)=O)cc1	–	–	–	–	–	–	·
COc1ccc(NC(C)=O)cc1NC(=O)CCn1c(=O)sc2ccccc21	–	–	–	–	·	40	–
Cc1ccc(CCNS(=O)(=O)c2cnc[nH]2)cc1	·	·	·	·	–	·	·
COc1cc(OC)cc(-c2cc3nc(C)c(CCC(=O)O)c(=O)n3[nH]2)c1	–	–	–	–	–	49	–
O=C(NCCN1CCOCC1)c1cc2ccccc2[nH]1	–	–	–	–	·	–	·
CCOC(=O)C1CCN(Cc2coc3c(Cl)cc(Cl)cc3c2=O)CC1	–	–	–	–	–	39	–
SMILES	Plk1 PBD FP	LYP inh 2	PLK1 inh	HIV Rev-RRE inh	PLAP act	PTPN22 act	PTPN22 act conf
CCOC(=O)c1cnn(-c2nc(-c3ccc(F)cc3)cs2)c1C(F)(F)F	–	–	–	–	–	40	–
CCn1c(SCc2nc(-c3cccs3)no2)nnc1-c1c[nH]c2ccccc12	–	–	–	–	–	–	·
Cc1cccnc1Nc1nc(-c2ccc(O)cc2O)cs1	–	–	–	–	–	–	·
CCOC(=O)CSc1cc(=O)n(CC)c2ccccc12	–	–	–	–	–	64	–
COc1ncnc2c1cnn2-c1ccccc1	–	–	–	–	–	38	–
COc1ccccc1NC(=O)c1cc(Cl)ccc1NC(=O)c1ccco1	–	–	–	–	–	–	·
CC(=O)Nc1ccc(S(=O)(=O)N2CCSC2c2ccc(Cl)cc2)cc1 (stereo not given)	–	–	–	–	–	38	–
CC1CCN(c2ccccc2N)CC1	–	–	–	–	–	–	·
CCOCc1nnc(NC(=O)CSCc2ccccc2)s1	–	–	–	–	–	42	–
Cc1ccc(Cl)cc1NC(=O)c1cccc(OC(F)F)c1	–	–	–	–	–	40	–
CCOc1ccc(C2=Nn3c(nnc3-c3ccc(OC)cc3)SC2)cc1	–	–	–	–	–	–	·
CSc1nc(-c2ccccc2)nn1C(=O)c1ccccc1	–	–	–	–	–	52	–
COc1cc(C2c3c(oc4ccccc4c3=O)C(=O)N2Cc2cccnc2)cc(OC)c1OC (stereo not given)	–	–	–	–	–	–	·
O=C(COC(=O)c1cccc(C(=O)OCC(=O)c2ccc(Br)cc2)n1)c1ccc(Br)cc1	–	–	–	–	–	41	–
CN(C)S(=O)(=O)N(CC(=O)Nc1ccccc1F)c1ccccc1	–	–	–	–	·	39	–
COc1ccc(NC(=O)c2cccs2)c([N+](=O)[O-])c1	–	–	–	–	–	–	·
COc1cc(OC)c(C2N(C)c3ccccc3N2C)cc1OC	–	–	–	–	–	39	–
O=C(N/N=C/c1ccco1)c1cc(-c2ccccc2)n[nH]1	–	–	–	–	·	–	·
CS(=O)(=O)c1ccc2nc(N)sc2c1	–	–	–	–	–	–	·
O=C(NCc1ccco1)Nc1cccs1	–	–	–	–	–	37	–
CCOC(=O)CCc1c(C)nc2cc(-c3ccc(Cl)cc3)[nH]n2c1=O	·	·	·	·	–	·	·
O=C(Nc1ccc2c(c1)OCCO2)C1CCCN(S(=O)(=O)c2cccc3nsnc23)C1 (stereo not given)	–	–	–	–	–	42	–
COc1ccc(N(C(=O)Nc2ccc(Cl)cc2)C2=NCCC2)cc1	–	–	–	–	–	–	·
COC(=O)c1ccc(C)c(NS(=O)(=O)c2ccc(OC)cc2)c1	–	–	–	–	–	–	·
O=C(Nc1ccccc1)N(Cc1ccccc1)CC(O)C(F)(F)F (stereo not given)	–	–	–	–	–	50	–
Cc1cc(NC(=O)CCCC(=O)N(CC(=O)NC2CCCCC2)c2ccccc2)no1	–	–	–	–	–	–	·
CCCOc1c(Br)cc(/C=N/O)cc1OC	–	–	–	–	–	–	·
Cc1ccc(-c2nc(CCN3C(=O)c4ccccc4C3=O)cs2)cc1	–	–	–	–	–	48	–
COC(=O)C1CCN(C(=O)c2c(-c3ccccc3Cl)noc2C)CC1	–	–	–	–	–	–	·
